Data published in ChEMBL document CHEMBL1156079, “Imidazoquines as antimalarial and antipneumocystis agents” (J Med Chem, 2009).
In brackets after ≈: the same amount, converted by molar mass. Each block holds one compound with its values, some of them ahead of it.

How the values were obtained:
[1] = Octanol/water partition coefficient, log P of the compound; assay type: physicochemical
Homo sapiens = species on record: Homo sapiens; test: Half life in human plasma by HPLC analysis
[2] = Solubility in water; assay type: physicochemical
Pneumocystis carinii [3] = test: Antipneumocystis activity against Pneumocystis carinii assessed as reduction in parasite ATP content at < 0.2% v/v by luciferin-luciferase assay; assay type: functional, organism-based; details: TDE = time-dependent effect
Pneumocystis carinii [4] = test: Antipneumocystis activity against Pneumocystis carinii assessed as reduction in parasite ATP content after 72 hrs by luciferin-luciferase assay; assay type: functional, organism-based
Procedure, shortened: (§1)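 P. carinii from immunosuppressed, intratracheally inoculated Long Evans and Brown Norway rats, 10⁸ nuclei/ml in supplemented RPMI 1640 with 20% calf serum, pH 7.5–8.0, 380 mOsm. Compounds added in DMSO (final <0.2% v/v). Incubated at 35 °C, 10% CO₂, with daily medium change; sampled at 24, 48 and 72 h. ATP measured by luciferin-luciferase as % of untreated control; triplicate wells across isolation batches, three readings each.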

[5] = Chemical stability by HPLC analysis; assay type: physicochemical
Plasmodium falciparum = test: Antiplasmodial activity against chloroquine-resistant blood stage Plasmodium falciparum W2 after 48 hrs by FACS analysis; assay type: functional, organism-based; details: W2, 48 h
Pneumocystis carinii [6] = test: Antipneumocystis activity against Pneumocystis carinii assessed as reduction in parasite ATP content after 24 hrs by luciferin-luciferase assay; assay type: functional, organism-based; procedure, shortened: as §1
Plasmodium berghei [7] = test: (§2) Antiplasmodial activity against Plasmodium berghei ANKA infected in BALB/c mice (Mus musculus) assessed as parasite-transmission to Anopheles stephensi after feeding on infected mice (Mus musculus) at 50 umol/kg, intraperitoneally administered 4 days after infection measured 10 days after 2 hrs of mosquito feeding by transmission-blocking activity assay relative to control; assay type: functional
Procedure, shortened: (§3)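 Balb/C mice infected with P. berghei ANKA; after 4 days, once gametocytes were seen on Giemsa blood films, groups of six got one intraperitoneal dose (10 or 50 μmol/kg; PBS controls). At 2 h, anesthetized mice fed ca. 50 glucose-starved female An. stephensi for 2 h. Ten days later, 10 mosquitoes per cage dissected; midgut oocysts counted, giving % infected mosquitoes and mean oocysts per mosquito.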

A549 = test: Cytotoxicity against human A549 cells after 72 hrs; assay type: cell-based; details: A549, 72 h
Plasmodium berghei [8] = test: Antiplasmodial activity against liver-stage GFP expressing Plasmodium berghei sporozoites infected in human HuH7 cells assessed as inhibition of parasite schizonts development after 48 hrs by FACS analysis; assay type: functional, organism-based; details: for Activity: Huh-7; for IC50: Huh-7, Liver
Plasmodium berghei [9] = test: as §2, with “10” for “50”; assay type: functional; procedure, shortened: as §3
Pneumocystis carinii [10] = test: Antipneumocystis activity against Pneumocystis carinii assessed as reduction in parasite ATP content after 24 to 72 hrs by luciferin-luciferase assay; assay type: functional, organism-based; procedure, shortened: as §1
Pneumocystis carinii [11] = test: Antipneumocystis activity against Pneumocystis carinii assessed as reduction in parasite ATP content after 48 hrs by luciferin-luciferase assay; assay type: functional, organism-based; procedure, shortened: as §1
[12] = Selectivity index, ratio of cytotoxicity against human A549 cells to IC50 for chloroquine-resistant blood-stage Plasmodium falciparum W2; assay type: toxicity, cell-based; details: read-out: Selectivity Index

logP [1]: 3.25 | half-life (Homo sapiens): > 72 h | solubility ([2]; water): 29.8 µg/mL (≈ 80.4 µM)
SMILES: COc1cc(NC(C)CCCN2C(=O)[C@@H](C)NC2(C)C)c2ncccc2c1 (stereo partly specified)

SMILES: COc1cc(NC(C)CCCN2C(=O)CN(C(=O)[C@H](N)CCSC)C2(C)C)c2ncccc2c1 (stereo partly specified)
Activity (Pneumocystis carinii [3]): tde | IC50 (Pneumocystis carinii [4]): 7 µM | Stability [5]: Stable | IC50 (Plasmodium falciparum): 12.5 µM | logP [1]: 2.94 | half-life (Homo sapiens): > 72 h | IC50 (Pneumocystis carinii [6]): 23.8 µM | solubility ([2]; water): 11.7 µg/mL (≈ 24 µM) | Activity (Plasmodium berghei [7]): 26.4% | IC50 (A549): 7.9 µM | Activity (Plasmodium berghei [8]): Dose-dependent effect | IC50 (Plasmodium berghei [8]): 31 µM | Activity (Plasmodium berghei [9]): 47.1% | Activity (Pneumocystis carinii [10]): Dose-dependent effect | IC50 (Pneumocystis carinii [11]): 13.1 µM

SMILES: COc1cc(NC(C)CCCN2C(=O)CN(C(C)=O)C2(C)C)c2ncccc2c1 (stereo unspecified)
IC50 (Pneumocystis carinii [4]): 36.7 µM | IC50 (Plasmodium falciparum): > 10 µM | IC50 (Pneumocystis carinii [6]): ≥ 50 µM | IC50 (A549): > 100 µM | IC50 (Pneumocystis carinii [11]): 102 µM

SMILES: COc1cc(NC(C)CCCN2C(=O)CN(C(=O)[C@H](N)Cc3ccccc3)C2(C)C)c2ncccc2c1 (stereo partly specified)
Activity (Pneumocystis carinii [3]): tde | IC50 (Pneumocystis carinii [4]): 10.1 µM | Stability [5]: Stable | IC50 (Plasmodium falciparum): 9.9 µM | logP [1]: 3.6 | half-life (Homo sapiens): > 72 h | IC50 (Pneumocystis carinii [6]): 24 µM | solubility ([2]; water): 5.4 µg/mL (≈ 10.7 µM) | Activity (Plasmodium berghei [7]): 40% | IC50 (A549): 9.1 µM | Activity (Plasmodium berghei [8]): Dose-dependent effect | IC50 (Plasmodium berghei [8]): 21 µM | Activity (Plasmodium berghei [9]): 43.8% | Activity (Pneumocystis carinii [10]): Dose-dependent effect | IC50 (Pneumocystis carinii [11]): 18.5 µM

logP [1]: 3.07 | solubility ([2]; water): 40.5 µg/mL (≈ 114 µM)
SMILES: COc1cc(NC(C)CCCN2C(=O)CNC2(C)C)c2ncccc2c1 (stereo unspecified)

SMILES: COc1cc(NC(C)CCCN2C(=O)CN(C(=O)[C@H](N)CC(C)C)C2(C)C)c2ncccc2c1 (stereo partly specified)
Activity (Pneumocystis carinii [3]): tde | IC50 (Pneumocystis carinii [4]): 10.9 µM | Stability [5]: Stable | IC50 (Plasmodium falciparum): 6.3 µM | logP [1]: 3.36 | half-life (Homo sapiens): > 72 h | IC50 (Pneumocystis carinii [6]): 31.1 µM | solubility ([2]; water): 26.6 µg/mL (≈ 56.6 µM) | IC50 (A549): 21.2 µM | Activity (Plasmodium berghei [8]): Dose-dependent effect | IC50 (Plasmodium berghei [8]): 24 µM | selectivity ratio [12]: 3.5 | Activity (Pneumocystis carinii [10]): Dose-dependent effect | IC50 (Pneumocystis carinii [11]): 17.9 µM

SMILES: COc1cc(NC(C)CCCN2C(=O)CN(C(=O)[C@@H](C)N)C2(C)C)c2ncccc2c1 (stereo partly specified)
Activity (Pneumocystis carinii [3]): tde | IC50 (Pneumocystis carinii [4]): 8.4 µM | Stability [5]: Stable | logP [1]: 2.49 | half-life (Homo sapiens): > 72 h | IC50 (Pneumocystis carinii [6]): 39.6 µM | solubility ([2]; water): 120 µg/mL (≈ 281 µM) | Activity (Plasmodium berghei [7]): 40.1% | IC50 (A549): 7.8 µM | Activity (Plasmodium berghei [8]): Dose-dependent effect | IC50 (Plasmodium berghei [8]): 10 µM | Activity (Plasmodium berghei [9]): 67.9% | Activity (Pneumocystis carinii [10]): Dose-dependent effect | IC50 (Pneumocystis carinii [11]): 18.7 µM

SMILES: COc1cc(N(C(C)=O)C(C)CCCN2C(=O)CN(C(C)=O)C2(C)C)c2ncccc2c1 (stereo unspecified)
IC50 (Pneumocystis carinii [4]): ≥ 50 µM | IC50 (Plasmodium falciparum): > 10 µM | IC50 (Pneumocystis carinii [6]): ≥ 50 µM | IC50 (A549): > 100 µM | IC50 (Pneumocystis carinii [11]): ≥ 50 µM

SMILES: CC[C@H](C)[C@@H](N)C(=O)N1CC(=O)N(CCCC(C)Nc2cc(OC)cc3cccnc23)C1(C)C (stereo partly specified)
Activity (Pneumocystis carinii [3]): tde | IC50 (Pneumocystis carinii [4]): 9.8 µM | Stability [5]: Stable | IC50 (Plasmodium falciparum): 8.7 µM | logP [1]: 3.4 | half-life (Homo sapiens): > 72 h | IC50 (Pneumocystis carinii [6]): 27.5 µM | solubility ([2]; water): 29.7 µg/mL (≈ 63.2 µM) | Activity (Plasmodium berghei [7]): 62.2% | IC50 (A549): 14.9 µM | Activity (Plasmodium berghei [8]): Dose-dependent effect | IC50 (Plasmodium berghei [8]): 13 µM | Activity (Plasmodium berghei [9]): 83.3% | Activity (Pneumocystis carinii [10]): Dose-dependent effect | IC50 (Pneumocystis carinii [11]): 16 µM

SMILES: COc1cc(NC(C)CCCN2C(=O)CN(C(=O)[C@H](N)C(C)C)C2(C)C)c2ncccc2c1 (stereo partly specified)
Activity (Pneumocystis carinii [3]): tde | IC50 (Pneumocystis carinii [4]): 13.6 µM | Stability [5]: Stable | IC50 (Plasmodium falciparum): 7.9 µM | logP [1]: 2.93 | half-life (Homo sapiens): > 72 h | IC50 (Pneumocystis carinii [6]): 54.3 µM | solubility ([2]; water): 46.5 µg/mL (≈ 102 µM) | IC50 (A549): 5.5 µM | Activity (Plasmodium berghei [8]): Dose-dependent effect | IC50 (Plasmodium berghei [8]): 17 µM | Activity (Pneumocystis carinii [10]): Dose-dependent effect | IC50 (Pneumocystis carinii [11]): 20.2 µM

SMILES: COc1cc(NC(C)CCCN2C(=O)CN(C(=O)CN)C2(C)C)c2ncccc2c1 (stereo unspecified)
Activity (Pneumocystis carinii [3]): tde | IC50 (Pneumocystis carinii [4]): 28.1 µM | Stability [5]: Stable | IC50 (Plasmodium falciparum): 6.7 µM | logP [1]: 2.19 | half-life (Homo sapiens): > 72 h | IC50 (Pneumocystis carinii [6]): 43.8 µM | solubility ([2]; water): 150 µg/mL (≈ 363 µM) | Activity (Plasmodium berghei [7]): 40.5% | IC50 (A549): > 100 µM | Activity (Plasmodium berghei [8]): Dose-dependent effect | IC50 (Plasmodium berghei [8]): 22 µM | Activity (Plasmodium berghei [9]): 42.5% | Activity (Pneumocystis carinii [10]): Dose-dependent effect | IC50 (Pneumocystis carinii [11]): 37.5 µM

SMILES: COc1cc(NC(C)CCCN)c2ncccc2c1 (stereo unspecified) [PRIMAQUINE]
Activity (Pneumocystis carinii [3]): tde | IC50 (Pneumocystis carinii [4]): 3.5 µM | logP [1]: 2.76 | IC50 (Pneumocystis carinii [6]): 18.1 µM | solubility ([2]; buffer): 56.4 µg/mL (≈ 217 µM) | Activity (Plasmodium berghei [7]): 2.9% | IC50 (A549): > 100 µM | Activity (Plasmodium berghei [9]): 40% | Activity (Pneumocystis carinii [10]): Dose-dependent effect | IC50 (Pneumocystis carinii [11]): 8.5 µM

SMILES: COc1cc(NC(C)CCCN2C(=O)[C@@H](C)N(C(=O)CN)C2(C)C)c2ncccc2c1 (stereo partly specified)
Activity (Pneumocystis carinii [3]): tde | IC50 (Pneumocystis carinii [4]): 52.2 µM | Stability [5]: Stable | IC50 (Plasmodium falciparum): 5.5 µM | logP [1]: 2.57 | half-life (Homo sapiens): > 72 h | IC50 (Pneumocystis carinii [6]): ≥ 50 µM | solubility ([2]; water): 110 µg/mL (≈ 257 µM) | Activity (Plasmodium berghei [7]): 37.5% | IC50 (A549): > 100 µM | Activity (Plasmodium berghei [8]): Dose-dependent effect | IC50 (Plasmodium berghei [8]): 21 µM | Activity (Plasmodium berghei [9]): 62% | Activity (Pneumocystis carinii [10]): Dose-dependent effect | IC50 (Pneumocystis carinii [11]): 75.4 µM
